In ChEMBL document CHEMBL1136047, “Discovery of N-[2-[2-[[3-methoxy-4-(5-oxazolyl)phenyl]amino]-5-oxazolyl]phenyl]-N-methyl-4- morpholineacetamide as a novel and potent inhibitor of inosine monophosphate dehydrogenase with excellent in vivo activity” (J Med Chem, 2002):

Columns and labels:
[1] = system: CCRF-CEM; experiment: In vitro secondary T-cell (CEM) proliferation assay; assay type: functional, cell-based; details: Homo sapiens
Procedure, shortened: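 Inhibition of CEM T-cell line proliferation. IC50 in μM, reported as the mean of n = 3 determinations.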

[2] = target: T1, Inosine-5'-monophosphate dehydrogenase 2 (Homo sapiens, UniProt P12268); experiment: Inhibition of human inosine-5'-monophosphate dehydrogenase 2
[3] = target: T1, Inosine-5'-monophosphate dehydrogenase 2; experiment: In vitro concentration that causes 50% inhibition of Inosine-5'-monophosphate dehydrogenase 2
Procedure, shortened: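 Inhibition of IMPDH type II catalytic activity. IC50 reported as the mean of n = 3 determinations.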

[4] = Vss was evaluated after 10 uM/kg of intra arterial administration; assay type: ADME, organism-based; details: rat, in vivo, read-out: Vss
Procedure, shortened: (§1)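 Pharmacokinetics measured in rats.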

[5] = Cmax was evaluated after 20 umol/kg of peroral administration; assay type: ADME, organism-based; parameters: dose 20 umol/kg, route oral; details: rat, in vivo, po; procedure, shortened: as §1
[6] = system: Rattus norvegicus; experiment: Area under the curve was evaluated after 10 uM/kg of intra arterial administration; assay type: ADME, organism-based; details: in vivo, other; procedure, shortened: as §1
[7] = Half-life was evaluated after 10 uM/kg of intra arterial administration; assay type: ADME, organism-based; details: rat, in vivo; procedure, shortened: as §1
[8] = Bioavailability was evaluated after 20 uM/kg of peroral administration; assay type: ADME, organism-based; details: rat, in vivo, po, read-out: Bioavailabiility; procedure, shortened: as §1
[9] = Plasma clearance was evaluated after 10 uM/kg of intra arterial administration; assay type: ADME, organism-based; details: rat; procedure, shortened: as §1
[10] = system: Rattus norvegicus; experiment: Area under the curve was evaluated after 20 uM/kg of peroral administration; assay type: ADME, organism-based; details: in vivo, po; procedure, shortened: as §1
[11] = Half-life was evaluated after 20 uM/kg of peroral administration; assay type: ADME, organism-based; details: rat, in vivo, po; procedure, shortened: as §1

Row | IC50 [1] [nM] | IC50 [2] [nM] | SMILES | other results
1 | 730 | 18 | COc1cc(Nc2ncc(-c3ccccc3N(C)C(C)=O)o2)ccc1-c1cnco1 | 
2 | 650 | 13 | COc1cc(Nc2ncc(-c3ccccc3N(C)C(=O)Cn3cncn3)o2)ccc1-c1cnco1 | 
3 | 680 | 13 | COc1cc(Nc2ncc(-c3ccccc3N(C)C(=O)CCN3CCOCC3)o2)ccc1-c1cnco1 | 
4 | 9000 | 115 | COc1ccc(-c2cnc(Nc3ccc(-c4cnco4)c(OC)c3)o2)cc1 | 
5 | 340 |  | COc1c(C)c2c(c(O)c1C/C=C(\C)CCC(=O)O)C(=O)OC2 [MYCOPHENOLIC ACID] | 
6 | 1000 | 15 | COc1cc(Nc2ncc(-c3ccccc3N(C)C(=O)CN(C)C)o2)ccc1-c1cnco1 | 
7 | > 10000 | 25 | COc1cc(Nc2ncc(-c3ccccc3C)o2)ccc1-c1cnco1 | 
8 | > 10000 | 97 | COc1cccc(-c2cnc(Nc3ccc(-c4cnco4)c(OC)c3)o2)c1 | 
9 | > 10000 | 85 | COc1cc(Nc2ncc(-c3ccc(C)cc3)o2)ccc1-c1cnco1 | 
10 | 960 | 22 | CNCC(=O)N(C)c1ccccc1-c1cnc(Nc2ccc(-c3cnco3)c(OC)c2)o1 | 
11 | 9000 | 27 | COc1cc(Nc2nc(C)c(-c3ccccc3)o2)ccc1-c1cnco1 | 
12 | 7000 | 23 | COc1cc(Nc2ncc(-c3ccccc3OC)o2)ccc1-c1cnco1 | 
13 | > 10000 | 70 | COc1cc(Nc2ncc(-c3cccc(C)c3)o2)ccc1-c1cnco1 | 
14 | 940 | 17 | COc1cc(Nc2ncc(-c3ccccc3N(C)C(=O)CN3CCN(C)CC3)o2)ccc1-c1cnco1 | 
15 | 430 | 10 | COc1cc(NC(=O)Nc2cccc(CNC(=O)O[C@H]3CCOC3)c2)ccc1-c1cnco1 [MERIMEPODIB] | 
16 | 700 | 20 | COc1cc(Nc2ncc(-c3ccccc3N(C)C(=O)CNC(C)(C)C)o2)ccc1-c1cnco1 | 
17 |  |  | COc1cc(Nc2ncc(-c3ccccc3C(=O)O)o2)ccc1-c1cnco1 | inhibition [3]: 11%
18 | 1000 | 30 | COc1cc(Nc2ncc(-c3ccccc3NC(C)=O)o2)ccc1-c1cnco1 | 
19 |  | 12 | COc1cc(Nc2ncc(-c3ccccc3N(C)C(=O)CN3CCOCC3)o2)ccc1-c1cnco1 | Vd [4]: 2.1 L/kg; Cmax [5]: 1500 nM; AUC [6]: 2.37 µM·h; half-life [7]: 5.9 h; bioavailability [8]: 25%; clearance [9]: 71 mL/min/kg; AUC [10]: 1.2 µM·h; half-life [11]: 2.5 h
20 | 9000 | 141 | COc1cc(Nc2ncc(-c3ccccc3C(=O)N(C)C)o2)ccc1-c1cnco1 | 
21 | 890 | 11 | COc1cc(Nc2ncc(-c3ccccc3N(C)C(=O)Cn3cccn3)o2)ccc1-c1cnco1 | 
22 | 8000 | 104 | CNC(=O)c1ccccc1-c1cnc(Nc2ccc(-c3cnco3)c(OC)c2)o1 | 
23 | > 10000 | 127 | CCOC(=O)c1ccccc1-c1cnc(Nc2ccc(-c3cnco3)c(OC)c2)o1 | 
24 | > 10000 | 86 | CCc1nc(Nc2ccc(-c3cnco3)c(OC)c2)oc1-c1ccccc1 | 

Row | SMILES | IC50 [1] [nM] | IC50 [2] [nM] | other results
25 | COc1cc(Nc2ncc(-c3ccccc3)o2)ccc1-c1cnco1 | 7000 | 20 | 
